Calls of active or inactive are those of the source.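 How the source made its calls: active means IC50 of 10 µM or lower; inactive means IC50 above 10 µM.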
Biological target: Disintegrin and metalloproteinase domain-containing protein 17 (Homo sapiens) (UniProt P78536)
Assay: ADAM17 inhibitor potency, late-stage follow-up, ADAM17 exosite inhibitor project, biochemical, QFRET peptide cleavage, IC50 (AID 743337)
Details: recombinant ADAM17, QFRET peptide cleavage, fluorescence 3 h
In short: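 Material: ADAM17 metalloprotease enzyme, cell-free biochemical assay; Medium: 50 mM HEPES buffer pH 7.5 with 0.01% Brij; Incubation: 30 min preincubation plus 3 h reaction, 25 °C; Measured by: fluorescence, ex 359 nm, em 460 nm; Measure: IC50 from four-parameter sigmoidal dose-response fit; Benchmarks: 1 µM marimastat and DMSO; Repeats: triplicate series.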

Chain of Disintegrin and metalloproteinase domain-containing protein 17 (Homo sapiens) (P78536 215-824 limits assumed): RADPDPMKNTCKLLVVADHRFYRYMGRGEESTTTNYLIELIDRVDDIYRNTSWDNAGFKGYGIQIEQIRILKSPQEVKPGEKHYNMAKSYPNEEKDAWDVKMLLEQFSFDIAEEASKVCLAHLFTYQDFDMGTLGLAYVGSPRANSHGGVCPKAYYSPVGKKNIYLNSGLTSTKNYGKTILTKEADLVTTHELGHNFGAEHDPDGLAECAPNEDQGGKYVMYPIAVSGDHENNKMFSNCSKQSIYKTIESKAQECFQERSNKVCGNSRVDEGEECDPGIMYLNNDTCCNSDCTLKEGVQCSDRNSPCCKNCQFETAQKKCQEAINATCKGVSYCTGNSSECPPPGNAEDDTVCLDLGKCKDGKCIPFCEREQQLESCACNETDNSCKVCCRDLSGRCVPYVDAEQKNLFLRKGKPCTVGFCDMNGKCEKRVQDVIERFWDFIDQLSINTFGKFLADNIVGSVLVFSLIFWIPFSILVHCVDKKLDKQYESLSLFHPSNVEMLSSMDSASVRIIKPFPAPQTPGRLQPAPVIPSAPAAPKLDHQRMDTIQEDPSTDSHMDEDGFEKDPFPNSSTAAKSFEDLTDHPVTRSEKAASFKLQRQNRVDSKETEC

SMILES | IC50
Cc1ccc(OCC(O)Cn2c3ccccc3c3ccccc32)cc1 (centres undefined) | > 69.5 µM (inactive)
CCCCN(Cc1ccccc1)S(=O)(=O)c1cc(Br)cc2c1N(C(C)=O)C(C)C2 (centres undefined) | > 69.5 µM (inactive)
O=C(O)CCC(=O)c1c[nH]c2ccccc12 | inactive
CCCOC(=O)c1ccc(Oc2cn[nH]c2-c2ccc(OCC)cc2O)cc1 | > 69.5 µM (inactive)
O=C1NC(=O)C(Cc2ccc(Cl)cc2)(c2ccccc2)N1 (centres undefined) | 3.76 µM
CS(=O)(=O)N(CC(=O)Nc1ccccc1Sc1ccccc1)c1cccc(Br)c1 | > 69.5 µM (inactive)
Cc1csc(-c2cnn(-c3ccccc3)c2NC(=O)c2ccc(C(F)(F)F)cc2)n1 | > 69.5 µM (inactive)
Oc1cc2c(cc1C(c1ccc(Cl)c(Cl)c1)N1CCCC1)OCO2 (centres undefined) | inactive
O=C(CN(Cc1cccs1)S(=O)(=O)c1ccc(S(=O)(=O)NC2CCCCC2)cc1)Nc1ccccc1 | > 69.5 µM (inactive)
O=S(=O)(NCC(Nc1ccc(Cl)cc1)c1ccccc1)c1ccc(Cl)cc1 (centres undefined) | > 69.5 µM (inactive)
Cc1ccc(CC2(c3ccccc3)NC(=O)NC2=O)cc1 (centres undefined) | inactive
O=S(=O)(NCC(Nc1ccc(Cl)cc1)c1ccccc1)c1ccccc1 (centres undefined) | > 69.5 µM (inactive)

More lines, now with the values ahead:

IC50 | SMILES
> 69.5 µM (inactive) | COc1ccccc1NS(=O)(=O)c1cccc(NC(=O)Nc2ccc(Cl)cc2)c1
> 69.5 µM (inactive) | Cc1ccc(S(=O)(=O)Nc2ccc(Cl)cc2)cc1NC(=O)c1cc2c(s1)CCCC2
7.83 µM | CCOc1ccc(NC(=O)CC2SC(=O)N(c3ccccc3)C2=O)cc1 (centres undefined)
> 69.5 µM (inactive) | COc1ccc2nc(SCC(=O)Nc3ccc(S(=O)(=O)N4CCCC4)cc3)c(C#N)cc2c1
> 69.5 µM (inactive) | COc1cccc(C(=O)NNC(=O)C(=O)Nc2ccc(C)c(Cl)c2)c1
> 69.5 µM (inactive) | O=C(Nc1ccc(OCC(F)(F)C(F)F)c(C(F)(F)F)c1)c1ccc(Cl)cc1
> 69.5 µM (inactive) | O=C(Nc1ccc(OCC(F)(F)C(F)(F)F)c(C(F)(F)F)c1)c1ccc(F)cc1
> 69.5 µM (inactive) | O=C(Nc1ccc(OCC(F)(F)C(F)(F)F)c(C(F)(F)F)c1)c1ccc(Br)cc1
> 69.5 µM (inactive) | C=C(C)COc1ccc(-c2[nH]ncc2Oc2cccc(OC)c2)c(O)c1
> 69.5 µM (inactive) | C=C(C)COc1ccc(-c2[nH]ncc2Oc2ccc(OC)cc2)c(O)c1
> 69.5 µM (inactive) | COc1ccc(-c2ccc(-c3noc(-c4cccc(OC)c4)n3)c(OC)n2)cc1
> 69.5 µM (inactive) | C=C(C)COc1ccc(-c2n[nH]c(C)c2Oc2ccccc2OC)c(O)c1

From PubChem BioAssay AID743337 (The Scripps Research Institute Molecular Screening Center, 2014)
